Data set [1] concerns the target T1, C-X-C chemokine receptor type 4 (Homo sapiens, UniProt P61073). Kind of data set: Antagonist activity at CXCR4 in human SupT1 cells assessed as inhibition of CXCL12-induced Ca2+ influx preincubated for 2 to 3 mins prior CXCL12-stimulation by fura-2/AM dye-based fluorescence analysis. In kind it is functional, cell-based. The procedure, abridged: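 Fura-2/AM-loaded SUP-T1 cells (2 μM dye, 5 μM probenecid, 30 min; 2 × 10^6 cells/mL in Hepes pH 7.4 saline with Ca2+/Mg2+, glucose, 0.025% BSA) were pre-incubated with peptide for 2–3 min, then stimulated with SDF-1α. Fluorescence was read at ex 340/380 nm, em 510 nm.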

In data set [2] the target is T1, C-X-C chemokine receptor type 4. Kind of data set: Antagonist activity at CXCR4 in human SupT1 cells assessed as inhibition of CXCL12-induced cell migration at 100 nM preincubated for 2 hrs followed by CXCL12 addition measured after 3 hrs by Cell titer-Blue reagent-based transwell assay. A digest of the protocol:
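SUP-T1 cells were washed in RPMI1640 with 0.5% BSA, and 1 × 10^6 cells were incubated with peptide for 2 h. Cells were then seeded in upper transwell chambers (5 μm pores) over a lower chamber with 10 nM SDF-1α, or buffer alone for background. Migration ran 3 h at 37°C. Migrated cells were expressed as % of seeded cells. At least three independent experiments, mean ± S.E.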
A general note: Resazurin is reduced to fluorescent resorufin, in cell work by metabolically active cells.

The next data set concerns SUP-T1. Description: Cytotoxicity against human SupT1 cells at 100 nM. The class given is cell-based. The settings on record: sup-t1, 0.1 µM.

Activity calls are given as the source filed them. The calls are words filed in the database; no cut-off is given here.

T1 sequence (P61073 whole entry): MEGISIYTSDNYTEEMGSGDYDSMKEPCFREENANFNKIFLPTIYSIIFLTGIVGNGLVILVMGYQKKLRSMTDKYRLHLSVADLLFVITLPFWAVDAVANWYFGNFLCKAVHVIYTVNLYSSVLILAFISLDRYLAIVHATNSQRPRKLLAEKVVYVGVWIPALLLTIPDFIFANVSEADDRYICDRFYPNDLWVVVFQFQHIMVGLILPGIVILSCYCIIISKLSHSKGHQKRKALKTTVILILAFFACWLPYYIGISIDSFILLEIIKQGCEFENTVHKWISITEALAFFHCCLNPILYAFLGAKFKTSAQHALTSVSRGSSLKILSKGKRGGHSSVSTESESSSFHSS

Regarding `CC(C)C[C@@H](N)C(=O)NCC(=O)N[C@H](C)C(=O)N[C@H](CO)C(=O)N[C@H](Cc1c[nH]c2ccccc12)C(=O)N[C@H](Cc1cnc[nH]1)C(=O)N[C@H](CCCNC(=N)N)C(=O)N1CCC[C@@H]1C(=O)N[C@H](CC(=O)O)C(=O)N[C@H](CCCCN)C(=O)NCCOCCOCCOCCOCCOCCOCCOCCC(=O)NCCCC[C@H](NC(=O)CCOCCOCCOCCOCCOCCOCCOCCNC(=O)[C@@H](CCCCN)NC(=O)[C@@H](CC(=O)O)NC(=O)[C@H]1CCCN1C(=O)[C@@H](CCCNC(=N)N)NC(=O)[C@@H](Cc1cnc[nH]1)NC(=O)[C@@H](Cc1c[nH]c2ccccc12)NC(=O)[C@@H](CO)NC(=O)[C@@H](C)NC(=O)CNC(=O)[C@H](N)CC(C)C)C(N)=O`, the “antagonist activity (qualitative)” value in data set [1] was “Active”. In data set [2], the inhibition came to 48%. In addition, in the data set on SUP-T1, the Activity entry is given as “Non-Toxic”.

For the compound `CC(C)C[C@@H](N)C(=O)NCC(=O)N[C@H](C)C(=O)N[C@H](CO)C(=O)N[C@H](Cc1c[nH]c2ccccc12)C(=O)N[C@H](Cc1cnc[nH]1)C(=O)N[C@H](CCCNC(=N)N)C(=O)N1CCC[C@@H]1C(=O)N[C@H](CC(=O)O)C(=O)N[C@H](CCCCN)C(=O)NCCOCCOCCOCCOCCOCCC(=O)NCCCC[C@H](NC(=O)CCOCCOCCOCCOCCOCCNC(=O)[C@@H](CCCCN)NC(=O)[C@@H](CC(=O)O)NC(=O)[C@H]1CCCN1C(=O)[C@@H](CCCNC(=N)N)NC(=O)[C@@H](Cc1cnc[nH]1)NC(=O)[C@@H](Cc1c[nH]c2ccccc12)NC(=O)[C@@H](CO)NC(=O)[C@@H](C)NC(=O)CNC(=O)[C@H](N)CC(C)C)C(N)=O`, the “antagonist activity (qualitative)” value in data set [1] was “Active”. Also, the Activity entry with SUP-T1 is on record as “Non-Toxic”.

`CC(C)C[C@@H](N)C(=O)NCC(=O)N[C@H](C)C(=O)N[C@H](CO)C(=O)N[C@H](Cc1c[nH]c2ccccc12)C(=O)N[C@H](Cc1cnc[nH]1)C(=O)N[C@H](CCCNC(=N)N)C(=O)N1CCC[C@@H]1C(=O)N[C@H](C)C(=O)N[C@H](CCCCN)C(=O)NCCOCCOCCOCCC(=O)NCCCC[C@H](NC(=O)CCOCCOCCOCCNC(=O)[C@@H](CCCCN)NC(=O)[C@@H](C)NC(=O)[C@H]1CCCN1C(=O)[C@@H](CCCNC(=N)N)NC(=O)[C@@H](Cc1cnc[nH]1)NC(=O)[C@@H](Cc1c[nH]c2ccccc12)NC(=O)[C@@H](CO)NC(=O)[C@@H](C)NC(=O)CNC(=O)[C@H](N)CC(C)C)C(N)=O`: the “antagonist activity (qualitative)” value in data set [1] was “Active”. In data set [2], the inhibition stood at 21%. In the data set with SUP-T1, the Activity result is “Non-Toxic”.

Take `CC(C)C[C@@H](N)C(=O)NCC(=O)N[C@H](C)C(=O)N[C@H](CO)C(=O)N[C@H](Cc1c[nH]c2ccccc12)C(=O)N[C@H](Cc1cnc[nH]1)C(=O)N[C@H](CCCNC(=N)N)C(=O)N1CCC[C@@H]1C(=O)N[C@H](CC(=O)O)C(=O)N[C@H](CCCCN)C(=O)NCCOCCOCCOCCC(=O)NCCCC[C@H](NC(=O)CCOCCOCCOCCNC(=O)[C@@H](CCCCN)NC(=O)[C@@H](CC(=O)O)NC(=O)[C@H]1CCCN1C(=O)[C@@H](CCCNC(=N)N)NC(=O)[C@@H](Cc1cnc[nH]1)NC(=O)[C@@H](Cc1c[nH]c2ccccc12)NC(=O)[C@@H](CO)NC(=O)[C@@H](C)NC(=O)CNC(=O)[C@H](N)CC(C)C)C(N)=O`: the inhibition in data set [2] amounted to 67%. The Activity entry with SUP-T1 was “Non-Toxic”.

Regarding `CC(C)C[C@@H](N)C(=O)NCC(=O)N[C@H](C)C(=O)N[C@H](CO)C(=O)N[C@H](Cc1c[nH]c2ccccc12)C(=O)N[C@H](Cc1cnc[nH]1)C(=O)N[C@H](CCCNC(=N)N)C(=O)N1CCC[C@@H]1C(=O)NCCOCCOCCOCCOCCOCCC(=O)NCCCC[C@H](NC(=O)CCOCCOCCOCCOCCOCCNC(=O)[C@H]1CCCN1C(=O)[C@@H](CCCNC(=N)N)NC(=O)[C@@H](Cc1cnc[nH]1)NC(=O)[C@@H](Cc1c[nH]c2ccccc12)NC(=O)[C@@H](CO)NC(=O)[C@@H](C)NC(=O)CNC(=O)[C@H](N)CC(C)C)C(N)=O`, in data set [2], the inhibition was 34%. The Activity entry in the data set with SUP-T1 was “Non-Toxic”.

The term inhibition denotes the change of the read-out against control, counted positive when it falls.

For the origin of these results see ChEMBL document CHEMBL4428122, “Design, synthesis, and biological characterization of novel PEG-linked dimeric modulators for CXCR4” (Bioorg Med Chem, 2016).
